The subject of experiment [1] is Raji. The experiment in a line: Inhibition of human tumor B-lymphoblast Raji/O cell proliferation. The class given is functional, cell-based. The essentials: (§1)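 Human Molt/4F, MT-4, and Raji cells (wild-type, TK⁻ or dCK⁻) in RPMI-1640 with 10% inactivated FCS, 2 mM L-glutamine and 0.075% NaHCO₃, seeded at 7.5 × 10⁵ cells/mL with compound (0.001–500 µM). Incubated 3 days at 37 °C in humidified CO₂; viable cells counted by Coulter counter. IC₅₀ = 50% reduction in viable cells; means of 2–4 independent experiments.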

Experiment [2] concerns Raji. The experiment can be described thus: Inhibition of human tumor B-lymphoblast Raji/TK-(thymidine kinase deficient) cell proliferation. It counts as functional, cell-based. The essentials:
as §1

The subject of experiment [3] is Raji. The experiment in a line: Inhibition of human tumor B-lymphoblast Raji/dCK-(dcyd kinase deficient) cell proliferation. The class given is functional, cell-based. The essentials:
as §1

Experiment [4] concerns L1210. The experiment in a line: In vitro inhibition of L1210 (murine leukemia) cell proliferation. It counts as functional, cell-based. As to conditions: Mus musculus. Put shortly: (§2)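 Murine FM3A or L1210 cells in Eagle's MEM with 10% inactivated FCS, 2 mM L-glutamine and 0.075% NaHCO₃, seeded at 5 × 10⁵ cells/mL with compound (0.001–500 µM). After 2 days at 37 °C in humidified CO₂, viable cells were counted with a Coulter counter. IC₅₀ = 50% fewer viable cells; mean of 2–4 experiments.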

Experiment [5] has as its system L1210. The experiment in a line: Concentration required to inhibit the proliferation of L1210 murine leukemia cell line by 50% in presence of exogenous nucleoside (d)Thd (5 ug/mL). It counts as functional, cell-based. The settings on record: Mus musculus. The essentials: (§3)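 L1210 murine leukemia cells in Eagle's MEM with 10% inactivated fetal calf serum, 2 mM L-glutamine and 0.075% NaHCO₃. 5 × 10⁵ cells/mL were exposed to test compound (0.001–500 µM) together with the stated exogenous nucleoside at subtoxic level. Incubated 2 days at 37 °C in humidified CO₂. Viable cells were counted by Coulter counter. IC₅₀ = 50% reduction in viable cell number; mean of 2–4 independent experiments.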

Experiment [6] relates to L1210. The experiment in a line: Concentration required to inhibit the proliferation of L1210 murine leukemia cell line by 50% in presence of exogenous nucleoside dCyd (500 ug/mL). The class given is functional, cell-based. The settings on record: Mus musculus. The essentials: as §3
Experiment [7] concerns L1210. The experiment in a line: Concentration required to inhibit the proliferation of L1210 murine leukemia cell line by 50% in presence of exogenous nucleoside dUrd (125 ug/mL). It counts as functional, cell-based. The settings on record: Mus musculus. Put shortly: as §3
Experiment [8] concerns L1210. The experiment in a line: Antitumor activity in mice bearing L1210 murine leukemia cell line at a dose of 100 mg/kg/day. It counts as functional, Mus musculus. Put shortly:
(§4)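 DBA/2 mice (20 g) inoculated ip with 10⁶ L1210 leukemia cells; test agent given ip once daily for 5 successive days beginning 1 day after inoculation, dissolved in Eagle's MEM containing 2.5% Tween (250 μL injection). Untreated tumor-bearing controls; read-out mean survival time in days, 7–15 mice per group.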

For experiment [9], the system named is L1210. The experiment can be described thus: Antitumor activity in mice bearing L1210 murine leukemia cell line at a dose of 50 mg/kg/day. It counts as functional, Mus musculus. The essentials:
as §4

Experiment [10] can be described thus: In vitro inhibition of Molt/4f (Human T-lymphoblast) cell proliferation. The class given is functional. The essentials:
as §1

Experiment [11] is described as follows: In vitro inhibition of FM3A (murine carcinoma) cell proliferation. It counts as functional. The settings on record: Mus musculus. The essentials: as §2
Experiment [12] is filed under the species Homo sapiens. The experiment can be described thus: Concentration required to inhibit the proliferation of human T-lymphocyte CEM/dCK-(dcyd kinase deficient) cells by 50%. It counts as functional. Put shortly:
(§5)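 Wild-type CEM and kinase-deficient sublines (AK⁻, dCK⁻, AK⁻/dCK⁻) grown in RPMI-1640 with 10% inactivated FCS, 2 mM L-glutamine and 0.075% NaHCO₃. Cells were exposed to compound at 0.001–500 µM for 3 days at 37 °C in humidified CO₂. Viable cells counted by Coulter counter; IC₅₀ = 50% reduction in viable cells. Mean of 2–4 independent experiments.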

The species entered for experiment [13] is Homo sapiens. The experiment in a line: Concentration required to inhibit the proliferation of human T-lymphocyte CEM/o cells by 50%. The class given is functional. Put shortly: as §5
Experiment [14] deals with MT4. The experiment in a line: In vitro inhibition of MT-4 (Human T-lymphocyte) cell proliferation. The class given is functional, cell-based. Put shortly:
as §1

`C=C1C(n2ccc(N)nc2=O)O[C@H](CO)[C@@H]1O` (some centres undefined): the IC50 was determined as 0.025 µM in [1]; 0.035 µM in experiment [2]; 31 µM in experiment [3]; 2 µM in [4]; 1.18 µM in [5]; 475 µM in [6]. For the same compound, the half-inhibitory concentration (IC50) in experiment [7] was determined as 1.47 µM; in experiment [10] it was 0.11 µM; in [11] it was 11 µM; in experiment [12], 60 µM; in experiment [13] it was 0.046 µM; in experiment [14] it was 0.19 µM. Further, the Mean survival time in experiment [8] is 15.6 days; in [9] it was 12 days.

By IC50 is commonly meant the concentration that gives 50% inhibition.

The values are drawn from ChEMBL document CHEMBL1126204, “Nucleic acid related compounds. 74. Synthesis and biological activity of 2'(and 3')-deoxy-2'(and 3')-methylenenucleoside analogues that function as mechanism-based inhibitors of S-adenosyl-L-homocysteine hydrolase and/or ribonucleotide reductase” (J Med Chem, 1992).
